In the library only some 1.9% were active in any assay of this set; here they are far more common.
DDE Tn7 FP inh = inhibitors of Tn7 peptide binding to human fibrin DD(E); AID 720508; FP displacement of FITC-Tn7 peptide from fibrin DD(E); 0% = median of compound wells per plate; 370,000 tested, 0.13% active; inhibition, % at 8.3 µM; P02675;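 active = inhibition above the mean of compounds falling within the control limits plus 3 SD of them, cut at about 14% in these data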;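 note: 0% = plate median of compound wells and 100% = 10 µM Aha-Tn7 peptide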
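System: human fibrin DD(E); quantity: Fibrin-DD(E) at 2 µM final; also added: fluorescent Tn7 probe at 0.1 µM; compound dosing: single nominal test concentration of 8.3 µM per compound; schedule: 10 min preincubation, 3 h with tracer, room temperature; detection: fluorescence polarization of the labelled Tn7 tracer; repeats: one replicate per compound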
TDP2 absorb = blocks human TDP2 phosphodiesterase activity. 370,000 tested, 0.34% active. inhibition, % at 12.8 µM. recombinant TDP2, T5PNP hydrolysis, p-nitrophenol absorbance 415 nm. O95551. AID 720702;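 active = inhibition above the mean of all tested compounds plus 3 SD, set per campaign, cut at about 25% in these data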;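 note: 0% = DMSO with enzyme and 100% = buffer with substrate but no TDP2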
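Assay system: recombinant human TDP2 / Reagent: T5PNP substrate at 5 mM, a TopII-DNA adduct mimic / Measured by: epi absorbance from released p-nitrophenol / Evaluation: % inhibition relative to enzyme-containing and enzyme-free wells / Control set: enzyme-free and DMSO wells / Replicates: each compound tested once, singlicate / Schedule: enzyme reaction with compound for 2 h at 37 °C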
DDE Tn6 FP inh = DD(E)-Tn6 binding inhibition, primary FP screen. P02675. Fibrin DD(E) TRITC-Tn6 fluorescence polarization displacement. inhibition, % at 8.3 µM. 370,000 tested, 0.21% active. AID 720509;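 active = inhibition above a per-campaign cutoff: mean of compounds within control limits plus 3 SD, cut at about 15% in these data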;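 note: 0% = median of all compound wells on the plate and 100% = blocking peptide control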
LEDGF integ inh = blocks HIV-1 LEDGF/p75-dependent DNA integration; TR-FRET IN-LEDGF/p75 DNA integration, Eu/Cy5; inhibition, % at 3.7 µM; 370,000 tested, 0.64% active; AID 743269;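 active = inhibition above the screen-wide mean plus 3 SD, cut at about 13% in these data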;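 note: signal is the Cy5 over europium emission ratio at 671 and 618 nm; 0% = plate median of compound wells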
MBD2 DNA inh = MBD2-methylated oligo binding inhibition. Q9UBB5. TR-FRET, MBD2 binding to methylated oligonucleotide. inhibition, % at 4.4 µM. 370,000 tested, 0.31% active; in the data active = inhibition above about 13%
UHRF1 MBD2 ctr = UHRF1 methyl-DNA binding inhibition; Q96T88; UHRF1 binding to methylated oligo, TR-FRET; inhibition, % at 4.4 µM; 370,000 tested, 0.75% active; in the data active = inhibition above about 21%;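 note: UHRF1 SRA domain binding a hemimethylated CpG hairpin DNA probe; 0% = median of test compound wells and 100% = reference inhibitor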
Target sequence (Q96T88 whole entry, looked up, the tested form may be a part): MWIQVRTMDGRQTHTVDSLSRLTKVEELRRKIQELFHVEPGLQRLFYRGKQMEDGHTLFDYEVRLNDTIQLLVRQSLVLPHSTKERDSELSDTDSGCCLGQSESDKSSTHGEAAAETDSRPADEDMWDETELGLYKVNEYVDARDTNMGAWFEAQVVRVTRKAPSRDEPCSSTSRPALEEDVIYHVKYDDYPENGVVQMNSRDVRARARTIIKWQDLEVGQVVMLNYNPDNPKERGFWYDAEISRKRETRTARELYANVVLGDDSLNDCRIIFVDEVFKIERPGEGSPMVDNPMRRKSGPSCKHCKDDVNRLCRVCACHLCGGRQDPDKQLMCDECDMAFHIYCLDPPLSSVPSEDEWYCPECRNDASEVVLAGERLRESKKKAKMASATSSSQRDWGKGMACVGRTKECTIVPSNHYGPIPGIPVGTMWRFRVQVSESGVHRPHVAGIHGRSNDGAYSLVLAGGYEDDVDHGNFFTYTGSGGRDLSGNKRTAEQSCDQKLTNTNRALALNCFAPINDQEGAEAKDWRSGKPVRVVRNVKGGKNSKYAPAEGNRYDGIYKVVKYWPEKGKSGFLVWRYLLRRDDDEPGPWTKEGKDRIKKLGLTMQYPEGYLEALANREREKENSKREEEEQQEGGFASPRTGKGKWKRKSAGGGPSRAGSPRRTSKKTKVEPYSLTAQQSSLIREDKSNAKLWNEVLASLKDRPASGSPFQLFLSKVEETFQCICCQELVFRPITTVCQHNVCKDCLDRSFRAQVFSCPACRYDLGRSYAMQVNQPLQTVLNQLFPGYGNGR
Tn7 DDE conf = confirmation of inhibitors of Tn7 binding to human fibrin DD(E). shares compounds with DDE Tn7 FP inh. FP displacement of TRITC-Tn7 peptide from DD(E); 0% set at plate's compound-well median. inhibition, % at 8.3 µM. 460 tested, 5% active. AID 720628;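 active = inhibition above the campaign cutoff, the mean of compounds within control limits plus 3 SD, cut at about 14% in these data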;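 note: 100% = median FP of high control wells holding Aha-Tn7 inhibitor peptide; displacers lower polarization since freed probe rises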
Tn7 DDE ctr = counter-screen hit for Tn7 peptide-fibrin DD(E) binding disruption; shares compounds with DDE Tn7 FP inh; TRITC-Tn7 probe displacement, fluorescence polarization; inhibition, % at 8.3 µM; 460 tested, 3% active;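 active = inhibition above the cutoff, the mean of compounds lying between the control bounds plus 3 SD of those compounds, cut at about 17% in these data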;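 note: 0% = median of compound sample wells and 100% = excess unlabeled Aha-Tn7 peptide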
* = called active by the depositor; / = no result shown.

SMILES | DDE Tn7 FP inh | TDP2 absorb | DDE Tn6 FP inh | LEDGF integ inh | MBD2 DNA inh | UHRF1 MBD2 ctr | Tn7 DDE conf | Tn7 DDE ctr
CC(C)C[C@H](NC(C)(C)C(=O)NC1CCCCC1)C(=O)NCCc1c[nH]c2ccccc12 | 6 | 4 | 1 | 2 | -1 | 2 | / | /
CCN=C1S/C(=C\c2ccc(OCC)c(OC)c2)C(=O)N1CC | 0 | -10 | -4 | -3 | 10 | 8 | / | /
COC(=O)c1sc(S(=O)(=O)N2CCCCC2)c(C(=O)OC)c1C | 2 | -6 | -6 | 2 | 0 | -2 | / | /
Cc1c(NS(=O)(=O)c2cc([N+](=O)[O-])ccc2Cl)c(=O)n(-c2ccccc2)n1C | 14* | -6 | 0 | -2 | 6 | 1 | -6 | -10
CC(=O)Nc1sc(C)c(C)c1C(=O)OCC(=O)Nc1ccccc1C(F)(F)F | 16* | 2 | 5 | -2 | 2 | 3 | 3 | 2
CCN(C(=O)COC(=O)c1cc(Cl)ccc1OC)c1c(N)n(Cc2ccccc2)c(=O)[nH]c1=O | 14* | -2 | 11 | -2 | -3 | -4 | -1 | -4
Nc1nnc(CCCCCCCCCCc2nnc(N)s2)s1 | -6 | 12 | 0 | 2 | -4 | -2 | / | /
O=C(Nc1ccccc1N1CCCCC1)c1cccc(Cl)c1 | 14* | 12 | 0 | 0 | -3 | -1 | -2 | -8
Cc1nnc(SCC2=C(C(=O)O)N3C(=O)[C@@H](NC(=O)Cn4cnnn4)[C@H]3SC2)s1 | -8 | -11 | 8 | 4 | -6 | -1 | / | /
COc1ccccc1CNC(=O)C(NS(=O)(=O)c1cccc2nsnc12)C(C)C (centres undefined) | -6 | 8 | 6 | 3 | 1 | 6 | / | /
Cc1cc(N2CCN(CC(C)(C)O)C[C@@H]2C)ccc1N1CCN(CC(C)(C)O)[C@@H](C)C1 | -3 | 0 | 1 | 5 | 1 | -3 | / | /
COCCn1c2nc(=O)n(-c3ccccc3)c(=O)c-2nc2ccccc21 | 51* | 6 | 2 | 0 | -14 | -5 | 26* | -1
CCCCCCCCN1C(=O)[C@@H](CC(=O)N2CCN(C(=O)C3CC3)CC2)C[C@@]2(C(=O)OC)C1=C[C@H](C1CCCC1)O[C@@H]2C | 2 | -4 | 4 | -3 | 0 | 0 | / | /
CN1CCCN(S(=O)(=O)c2ccc3c(c2)CCC(=O)N3)CC1 | 2 | 0 | 6 | -2 | 7 | 4 | / | /
Cc1nnc(NC(=O)c2sc3ccccc3c2Cl)s1 | 5 | 6 | 0 | -1 | -5 | -2 | / | /
CC1(C)CC2(CC(C)(C(=O)CSc3nc4ccccc4s3)OC2=O)C(=O)O1 (centres undefined) | 18* | -14 | -2 | 5 | -4 | -1 | 1 | -10
C[C@@H](CO)NC(=O)c1[nH]cnc1C(=O)Nc1ccccc1 | 0 | -7 | 2 | -1 | -3 | -2 | / | /
COC(=O)C1CN(C2CCCC2)CCS(=O)(=O)N1Cc1ccccc1 (centres undefined) | 16* | 2 | 0 | 1 | 5 | 3 | -2 | -5
COC(=O)[C@]12C[C@H](CC(=O)NCCCCc3ccccc3)C(=O)N(Cc3ccccc3)C1=C[C@H](C(C)(C)C)O[C@@H]2C | -1 | -8 | 4 | -1 | 2 | -1 | / | /
CCc1ccc(C(C)NC(=O)/C(C#N)=C\c2cn[nH]c2-c2ccccc2)cc1 (centres undefined) | 14* | -15 | 5 | 0 | 2 | 18 | 12 | 9
O=C1C=C(NNC(=O)c2ccncc2)CC(c2ccccc2)C1 (centres undefined) | 29* | -8 | 5 | 5 | -2 | -2 | -7 | -15
CC(=O)Nc1ccc(-c2csc(NCCc3ccccc3)n2)cc1 | 17* | 10 | 6 | -2 | -1 | 0 | 12 | 9
N#CC1=C(N)Oc2n[nH]c(-c3ccc(F)cc3)c2C1c1cccc(OC(=O)N2CCOCC2)c1 (centres undefined) | 15* | 0 | 7 | -2 | -4 | -5 | 5 | -3
CCN(C(=O)C(C)N1C(=O)/C(=C/c2ccco2)SC1=S)C1CCS(=O)(=O)C1 (centres undefined) | 14* | 1 | 9 | 49* | -2 | 31* | 0 | -4
C#CCOCCOCCOCCNc1nc(N2CCN(C(=O)[C@H]([C@@H](C)CC)n3cc(CCCCN)nn3)CC2)nc(N2CCN(C(=O)[C@H](CCCCN)n3cc(CCCC)nn3)CC2)n1 | -1 | 1 | 3 | 3 | 4 | 13 | / | /
SMILES | DDE Tn7 FP inh | TDP2 absorb | DDE Tn6 FP inh | LEDGF integ inh | MBD2 DNA inh | UHRF1 MBD2 ctr | Tn7 DDE conf | Tn7 DDE ctr
COc1ccc(OC)c(CN2C(=O)CN(S(C)(=O)=O)CC2(C)c2nnnn2C2CCCC2)c1 (centres undefined) | -1 | 5 | 2 | -1 | 1 | 1 | / | /
CCCS(=O)(=O)n1nc(-c2ccc(C)cc2)cc1N | 14* | 4 | 5 | 0 | -8 | -2 | -1 | -2
c1ccc(-c2ccc(CNC3CC3)cc2)cc1 | 14* | -13 | 10 | 0 | -2 | -1 | 6 | -1
O=C(Nc1ccc(Br)cc1)OCCCN1CCC2(CCCCC2)C1=O | -2 | -1 | -8 | -5 | -3 | 3 | / | /
Cc1onc(C(=O)Nc2sc3c(c2C(N)=O)CCCC3)c1[N+](=O)[O-] | 16* | 9 | 1 | 2 | -1 | -2 | 3 | 0
O=S1(=O)CCSC[C@@H](CN2CCCC2)N1 | -7 | -9 | 2 | 8 | -1 | 2 | / | /
COC(=O)c1sc(S(=O)(=O)N2CCN(c3ccccc3)CC2)c(C(=O)OC)c1C | 14* | 10 | 1 | -4 | 3 | 1 | -2 | -6
O=C1CCN2C=Nc3cccc4ccc1c2c34 | 63* | 23 | 3 | 4 | -21 | -99 | 30* | -8
C=CCCN1[C@@H](Cc2ccccc2)COc2ccccc2S1(=O)=O | -1 | -1 | 6 | -2 | -4 | -4 | / | /
Cc1ccc(-n2c(SCC(=O)c3ccc(-c4ccccc4)cc3)nnc2-c2ccc(C(C)(C)C)cc2)cc1 | 5 | 2 | -3 | 1 | -1 | 0 | / | /
CCCCCC(=O)NC1CCCCN(C)C1=O (centres undefined) | 6 | 0 | -5 | 6 | 1 | 2 | / | /
COc1ccc(N2C(=O)NC3CC2(C)Oc2ccccc23)cc1 (centres undefined) | 16* | 1 | -4 | -1 | -3 | -2 | 1 | 3

High-throughput results as filed in PubChem.
